The values below come from ChEMBL document CHEMBL5712884, “S-Adenosyl-L-methionine-competitive inhibitors of the histone methyltransferase EZH2 induce autophagy and enhance drug sensitivity in cancer cells” (Anticancer Drugs, 2015).

Activity calls are given as the source filed them. The rule behind the calls is not given here.

Data set [1] concerns MDA-MB-231. The experiment in a line: Induction of autophagy in human MDA-MB-231 cells assessed as induction of LC3-II accumulation at 10 umol/L for 48 hrs by Western blot analysis. The conditions noted are these: dose 10.0 µmol/L. In general terms: In western blotting, separated proteins are transferred to a membrane and probed.
In data set [2] the test system is HepG2. The data set can be described thus: Cytotoxicity against human HepG2 cells assessed as effect on cell viability incubated for 72 hrs by MTT analysis. Format: functional, cell-based. Put shortly:
(§1)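 Cells in DMEM with 10% FBS at 37°C, 5% CO2, plated in 96-well plates and drug-treated for 72 h. MTT 0.5 mg/ml added for 4 h, formazan dissolved in DMSO, absorbance read at 550 nm. Means and SDs; Student's t-test.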

The target in data set [3] is Histone-lysine N-methyltransferase EZH2 (Homo sapiens) (UniProt Q15910). The experiment in a line: Inhibition of EZH2 in human A549 cells assessed as reduction in H3K27-me3 level at 10 umol/L incubated for 72 hrs by Western blot analysis. Format: cell-based. The conditions noted are these: dose 10.0 µmol/L.
Data set [4] deals with MDA-MB-231. The experiment in a line: Induction of autophagy in human MDA-MB-231 cells assessed as change in total LAMP2 expression at 10 umol/L measured after 24 hrs in presence of bafilomycin A1 by Western blot analysis. The conditions noted are these: mda-mb-231, 24 h, 10 µM, dose 10 µmol/L. The data set is classed as toxicity, cell-based.
For data set [5], the system named is A549. The data set can be described thus: […] in human A549 cells assessed as induction of LC3-II accumulation at 10 to 20 umol/L measured after 24 hrs by Western blot analysis. The conditions noted are these: dose 10-20 µmol/L. Format: functional, cell-based. Put shortly:
(§2)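 A549 and HepG2 cells drug-treated with or without bafilomycin A1. Lysates made in Tris pH 7.5/NP-40 buffer with protease and phosphatase inhibitors, 25–50 μg run on 7–12% SDS-PAGE, probed for LC3B, ECL detection.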

The subject of data set [6] is MDA-MB-231. The experiment in a line: […] in human MDA-MB-231 cells assessed as induction of LC3-II accumulation at 10 umol/l measured after 24 hrs in presence of class III PI3K inhibitor 3-methyladenine by Western blot analysis. The conditions noted are these: dose 10.0 µmol/L. Format: functional, cell-based.
Data set [7] has as its system HepG2. The experiment in a line: Potentiation of sorafenib-induced anticancer activity in human HepG2 cells assessed as increase in LC3-II accumulation at 10 umol/L measured after 72 hrs by Western blot analysis. Format: functional, cell-based. The conditions noted are these: dose 10.0 µmol/L. Put shortly:
(§3)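 HepG2 cells given 5 μmol/l sorafenib, with or without 10 μmol/l compound, for 72 h. Whole-cell lysates immunoblotted for PARP1, LC3B and β-actin.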

In data set [8] the test system is MDA-MB-231. The data set can be described thus: Induction of autophagy in human MDA-MB-231 cells assessed as formation of autophagic vacuoles by measuring increase in Cyto-ID fluorescence intensity at 10 umol/L by measured after 24 hrs by Cyto-ID/Hoechst 33342 fluorescence microscopic analysis. Format: functional, cell-based. The conditions noted are these: dose 10.0 µmol/L. Put shortly:
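MDA-MB-231 cells washed twice in PBS with 5% FBS, then stained with Cyto-ID detection reagent plus Hoechst 33342 for 30 min at 37°C. Cells washed and autophagic vacuoles imaged by fluorescence microscopy.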

Data set [9] deals with Histone-lysine N-methyltransferase EZH2 (Homo sapiens) (UniProt Q15910). The data set can be described thus: Inhibition of EZH2 in human HepG2 cells assessed as reduction in H3K27-me3 level at 10 umol/L incubated for 72 hrs by Western blot analysis. Format: cell-based. The conditions noted are these: dose 10.0 µmol/L.
In data set [10] the test system is HepG2. The experiment in a line: Cytotoxicity against human HepG2 cells assessed as effect on cell viability after 72 hrs by MTT analysis. The data set is classed as functional, cell-based. Put shortly:
as §1

Data set [11] has as its system MDA-MB-231. The experiment in a line: Induction of autophagy in human MDA-MB-231 cells assessed as change in total LAMP2 expression at 10 umol/L measured after 24 hrs by Western blot analysis. The data set is classed as toxicity, cell-based. The conditions noted are these: mda-mb-231, 24 h, 10 µM, dose 10 µmol/L.
For data set [12], the system named is MDA-MB-231. The data set can be described thus: Cytotoxicity against human MDA-MB-231 cells assessed as reduction in cell viability after 72 hr by MTT analysis. The data set is classed as functional, cell-based. Put shortly:
as §1

For data set [13], the system named is MDA-MB-231. The data set can be described thus: Induction of autophagy in human MDA-MB-231 cells assessed as reduction in expression of p62 at 10 umol/L incubated for 24 hrs by Western blot analysis. Format: functional, cell-based. The conditions noted are these: dose 10.0 µmol/L.
Data set [14] has as its system MDA-MB-231. The experiment in a line: Induction of autophagy in human MDA-MB-231 cells assessed as induction of LC3-II accumulation at 10 to 20 umol/L incubated for 24 hrs by Western blot analysis. The data set is classed as functional, cell-based. As to conditions: dose 10-20 µmol/L.
Data set [15] has as its system MDA-MB-231. The experiment in a line: Induction of autophagy in human MDA-MB-231 cells assessed as increase in LC3-II accumulation at 10 umol/L incubated for 24 hrs in presence of bafilomycin A1 by Western blot analysis. The data set is classed as functional, cell-based. As to conditions: dose 10.0 µmol/L.
Data set [16] concerns MDA-MB-231. The experiment in a line: Induction of apoptosis in human MDA-MB-231 cells assessed as induction of cleavage of caspase-3 at 10 to 20 umol/L incubated for 72 hrs by Western blot analysis. The data set is classed as functional, cell-based. The conditions noted are these: dose 10-20 µmol/L.
Data set [17] relates to MDA-MB-231. The data set can be described thus: Induction of apoptosis in human MDA-MB-231 cells assessed as induction of cleavage of PARP at 10 to 20 umol/L incubated for 72 hrs by Western blot analysis. The conditions noted are these: dose 10-20 µmol/L. The data set is classed as functional, cell-based.
For data set [18], the system named is A549. The experiment in a line: Cytotoxicity against human A549 cells assessed as reduction in cell viability at 10 umol/L measured after 72 hrs in presence of class III PI3K inhibitor 3-methyladenine by MTT assay. The data set is classed as functional, cell-based. The conditions noted are these: dose 10.0 µmol/L. An outline of the steps:
(§4)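 HepG2 and A549 cells pretreated 1 h with 2 mmol/l 3-MA, then exposed to 10 μmol/l compound for 72 h. Viability read by MTT (0.5 mg/ml, 4 h, formazan in DMSO, A550). Means and SDs; Student's t-test against cells without 3-MA.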

Data set [19] concerns HepG2. The experiment in a line: […] in human HepG2 cells assessed as induction of LC3-II accumulation at 10 to 20 umol/L measured after 24 hrs in presence of bafilomycin A1 by Western blot analysis. The data set is classed as functional, cell-based. The conditions noted are these: dose 10-20 µmol/L. Put shortly: as §2
Data set [20] relates to HepG2. The data set can be described thus: Cytotoxicity against human HepG2 cells assessed as reduction in cell viability at 10 umol/L measured after 72 hrs in presence of class III PI3K inhibitor 3-methyladenine by MTT assay. Format: functional, cell-based. As to conditions: dose 10.0 µmol/L. Put shortly: as §4
(Tetrazolium assays rely on reduction of a dye to a coloured formazan, in cell work by metabolically active cells.)

Data set [21] concerns the target Histone-lysine N-methyltransferase EZH2 (Homo sapiens) (UniProt Q15910). The data set can be described thus: Inhibition of EZH2 in human MDA-MB-231 cells assessed as reduction in H3K27-me3 level at 10 umol/L incubated for 72 hrs by Western blot analysis. Format: cell-based. The conditions noted are these: dose 10.0 µmol/L.
Data set [22] deals with A549. The data set can be described thus: […] in human A549 cells assessed as induction of LC3-II accumulation at 10 to 20 umol/L measured after 24 hrs in presence of bafilomycin A1 by Western blot analysis. Format: functional, cell-based. As to conditions: dose 10-20 µmol/L. An outline of the steps: as §2
Data set [23] concerns HepG2. The data set can be described thus: Potentiation of sorafenib-induced anticancer activity in human HepG2 cells at 10 umol/L measured after 72 hrs by MTT assay. Format: functional, cell-based. The conditions noted are these: dose 10.0 µmol/L. Put shortly: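 HepG2 cells given a range of sorafenib doses, with or without 10 μmol/l compound, for 72 h. Viability by MTT (0.5 mg/ml, 4 h, DMSO, A550). Student's t-test against untreated cells.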

The subject of data set [24] is HepG2. The experiment in a line: […] in human HepG2 cells assessed as induction of LC3-II accumulation at 10 to 20 umol/L measured after 24 hrs by Western blot analysis. The data set is classed as functional, cell-based. The conditions noted are these: dose 10-20 µmol/L. An outline of the steps: as §2
The test system of data set [25] is MDA-MB-231. The data set can be described thus: Induction of autophagy in human MDA-MB-231 cells assessed as downregulation of p62 expression at 10 umol/L measured after 24 hrs in presence of bafilomycin A1 by Western blot analysis. The conditions noted are these: dose 10.0 µmol/L. The data set is classed as functional, cell-based.
Data set [26] has as its system MDA-MB-231. The experiment in a line: Induction of apoptosis in human MDA-MB-231 cells assessed as reduction in pro-caspase-3 expression at 10 to 20 umol/L incubated for 72 hrs by Western blot analysis. The data set is classed as functional, cell-based. As to conditions: dose 10-20 µmol/L.
Data set [27] has as its system MDA-MB-231. The experiment in a line: Cytotoxicity against human MDA-MB-231 cells assessed as reduction in cell viability measured after 72 hrs in presence of class III PI3K inhibitor 3-methyladenine by MTT assay. The data set is classed as functional, cell-based.
In data set [28] the test system is MDA-MB-231. The experiment in a line: Induction of autophagy in human MDA-MB-231 cells assessed as induction of LC3-II accumulation at 10 to 20 umol/L incubated for 72 hrs by Western blot analysis. Format: functional, cell-based. As to conditions: dose 10-20 µmol/L.
The test system of data set [29] is HepG2. The data set can be described thus: Potentiation of sorafenib-induced anticancer activity in human HepG2 cells assessed as increase in cleaved PARP expression at 10 umol/L measured after 72 hrs by Western blot analysis. Format: functional, cell-based. The conditions noted are these: dose 10.0 µmol/L. An outline of the steps:
as §3

The subject of data set [30] is MDA-MB-231. The data set can be described thus: Induction of apoptosis in human MDA-MB-231 cells assessed as cleavage of PARP at 0.75 umol/L incubated for 72 hrs by Western blot analysis. As to conditions: dose 0.75 µmol/L. Format: functional, cell-based.
The subject of data set [31] is MDA-MB-231. The data set can be described thus: […] in human MDA-MB-231 cells assessed as induction of LC3-II accumulation at 1 umol/L for 48 hrs by Western blot analysis. Format: functional, cell-based. As to conditions: dose 1.0 µmol/L.
In data set [32] the test system is MDA-MB-231. The experiment in a line: Induction of apoptosis in human MDA-MB-231 cells assessed as cleavage of caspase-3 at 0.75 umol/L incubated for 72 hrs by Western blot analysis. The data set is classed as functional, cell-based. As to conditions: dose 0.75 µmol/L.
Data set [33] deals with MDA-MB-231. The data set can be described thus: […] in human MDA-MB-231 cells assessed as induction of LC3-II accumulation at 2 umol/L for 48 hrs by Western blot analysis. Format: functional, cell-based. As to conditions: dose 2.0 µmol/L.

Histone-lysine N-methyltransferase EZH2 (Homo sapiens), sequence (Q15910 whole entry, looked up): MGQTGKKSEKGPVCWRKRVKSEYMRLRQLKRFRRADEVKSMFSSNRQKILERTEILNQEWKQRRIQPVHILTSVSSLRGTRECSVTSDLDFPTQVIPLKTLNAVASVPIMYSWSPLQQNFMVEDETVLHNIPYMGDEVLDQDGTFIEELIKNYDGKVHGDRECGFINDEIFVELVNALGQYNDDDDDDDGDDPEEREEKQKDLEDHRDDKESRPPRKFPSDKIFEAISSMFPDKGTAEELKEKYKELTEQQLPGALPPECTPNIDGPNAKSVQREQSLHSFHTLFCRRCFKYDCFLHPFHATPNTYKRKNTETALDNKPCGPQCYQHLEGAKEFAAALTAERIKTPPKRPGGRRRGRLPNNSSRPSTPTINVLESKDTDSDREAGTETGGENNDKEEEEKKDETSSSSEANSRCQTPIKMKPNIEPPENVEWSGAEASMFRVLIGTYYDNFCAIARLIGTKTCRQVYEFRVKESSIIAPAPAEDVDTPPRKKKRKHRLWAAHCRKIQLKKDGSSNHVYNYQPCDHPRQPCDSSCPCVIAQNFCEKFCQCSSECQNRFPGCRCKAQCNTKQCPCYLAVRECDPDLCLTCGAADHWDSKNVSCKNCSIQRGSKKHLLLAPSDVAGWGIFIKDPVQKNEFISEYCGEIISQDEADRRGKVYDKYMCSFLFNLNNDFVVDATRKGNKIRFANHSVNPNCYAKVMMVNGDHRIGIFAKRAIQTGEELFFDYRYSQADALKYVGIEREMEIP

With `COc1cc([C@@H]2c3cc4c(cc3[C@@H](O[C@@H]3O[C@@H]5CO[C@@H](C)O[C@H]5[C@H](O)[C@H]3O)[C@H]3COC(=O)[C@H]23)OCO4)cc(OC)c1O`, the result in data set [1] was Active.
Consider `CCCc1cc(C)[nH]c(=O)c1CNC(=O)c1cc(-c2ccnc(N3CCN(C)CC3)c2)cc2c1cnn2C(C)C`, for which the result in [2], in data set [1], in data set [5], in [7], in [8] and in data set [10] was Active. For the same molecule, the outcome in [13], in data set [14], in [15], in [17], in [19] and in data set [22] was Active. Further, the outcome in data set [23], in data set [24], in [26], in data set [28] and in data set [29] was Active. Also, the inhibition result in data set [3], in data set [9] and in data set [21] was “Active” in each case. The Activity result in data set [4] was “Non-Toxic”; in data set [11], “Non-Toxic”; in data set [12] it was “Dose-Dependent Effect”. For the same molecule, the result in [6], in data set [16], in data set [18], in data set [20], in data set [25] and in [27] was inactive.
With `COc1cccc2c1C(=O)c1c(O)c3c(c(O)c1C2=O)C[C@@](O)(C(=O)CO)C[C@@H]3O[C@H]1C[C@H](N)[C@H](O)[C@H](C)O1`, the outcome in [30], in data set [31] and in [32] was Active.
Regarding `O=C(CCCCCCC(=O)Nc1ccccc1)NO`, in data set [33], the result was Active.
